# Laboratory results published in PMC7729281 (Biochemistry, 2020).
# “And” between values parts separate entries of the source, which are not always exact repeats. Identical values can stand only once.
# Tests used:
# Assay type in all cases: biochemical
# h12-LOX = molecular target: T1, h12-LOX (Homo sapiens, UniProt P18054); assay: Allosteric modulation of 14S-HpDHA epoxidation by h12-LOX; details: 14S-HpDHA titrated 1 to 50 μM, 76% at start
# T1 sequence (P18054 1-663): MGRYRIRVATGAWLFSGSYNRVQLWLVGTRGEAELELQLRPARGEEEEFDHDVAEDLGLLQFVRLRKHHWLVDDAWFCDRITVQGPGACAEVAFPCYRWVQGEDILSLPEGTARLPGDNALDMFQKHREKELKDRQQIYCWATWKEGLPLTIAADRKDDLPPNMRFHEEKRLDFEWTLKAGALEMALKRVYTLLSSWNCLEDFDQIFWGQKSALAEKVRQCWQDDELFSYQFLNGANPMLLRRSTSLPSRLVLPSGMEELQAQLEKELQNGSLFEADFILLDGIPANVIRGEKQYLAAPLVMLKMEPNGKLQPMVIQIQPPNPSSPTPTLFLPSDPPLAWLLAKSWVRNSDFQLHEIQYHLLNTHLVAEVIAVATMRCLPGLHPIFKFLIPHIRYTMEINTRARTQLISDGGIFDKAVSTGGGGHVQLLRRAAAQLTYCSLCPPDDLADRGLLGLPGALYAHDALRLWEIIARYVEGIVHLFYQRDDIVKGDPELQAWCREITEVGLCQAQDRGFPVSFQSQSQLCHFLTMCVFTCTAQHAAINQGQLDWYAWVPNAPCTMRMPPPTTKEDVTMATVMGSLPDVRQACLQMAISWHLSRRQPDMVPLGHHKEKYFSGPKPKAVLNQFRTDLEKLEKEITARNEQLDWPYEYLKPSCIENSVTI
# Outline: (§1)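 Recombinant human h15-LOX-1 (0.125 μM, 25 mM HEPES pH 7.5, 20 min) or h12-LOX (0.3 μM, pH 8.0, 1 h) reacted at room temperature with 1 μM 14S-HpDHA while oxylipin modulator was titrated (1–100 μM), or with 14S-HpDHA varied alone (1–50 μM). Products were reduced and analysed by LC-MS. Dehydration (epoxide) versus oxygenation product percentages were calculated, N = 3.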
# h15-LOX-1 [1] = molecular target: T2, h15-LOX-1 (Homo sapiens, UniProt P16050); assay: Allosteric modulation of 14S-HpDHA epoxidation by h15-LOX-1
# T2 sequence (P16050 1-662): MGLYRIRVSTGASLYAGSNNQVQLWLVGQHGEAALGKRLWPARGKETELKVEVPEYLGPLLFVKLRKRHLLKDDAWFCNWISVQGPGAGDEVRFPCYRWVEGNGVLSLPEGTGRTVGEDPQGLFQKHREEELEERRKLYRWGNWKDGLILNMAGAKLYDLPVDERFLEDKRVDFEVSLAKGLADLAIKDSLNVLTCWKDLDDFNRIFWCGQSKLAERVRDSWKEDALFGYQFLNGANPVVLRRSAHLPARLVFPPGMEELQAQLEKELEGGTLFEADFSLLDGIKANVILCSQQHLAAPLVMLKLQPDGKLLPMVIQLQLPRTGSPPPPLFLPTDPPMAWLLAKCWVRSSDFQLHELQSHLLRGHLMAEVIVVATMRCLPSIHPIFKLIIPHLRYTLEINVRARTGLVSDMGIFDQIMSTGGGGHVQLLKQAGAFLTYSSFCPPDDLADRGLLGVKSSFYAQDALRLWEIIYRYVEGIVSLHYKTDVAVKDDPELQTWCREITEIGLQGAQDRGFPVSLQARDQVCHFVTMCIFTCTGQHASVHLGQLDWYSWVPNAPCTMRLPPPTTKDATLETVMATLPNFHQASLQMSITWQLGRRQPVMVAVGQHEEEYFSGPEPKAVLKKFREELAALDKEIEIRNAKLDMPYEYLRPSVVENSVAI
# Outline: as §1
# h15-LOX-1 [2] = molecular target: T2, h15-LOX-1; assay: Product analysis of h15-LOX-1 reactions
# Outline: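 h15-LOX-1 (0.125 μM, pH 7.5) or h12-LOX (0.300 μM, pH 8.0) was reacted in 25 mM HEPES at room temperature under ambient O2. Substrates were 10 μM DHA for 1 min (monitored at 234 nm) or 1 μM 14S-HpDHA for 20 min (h15-LOX-1) or 1 h (h12-LOX) (monitored at 270 nm). Reactions were quenched with acetic acid, spiked with d5-maresin-1, extracted into DCM and background-subtracted against a no-enzyme control. Split samples were run with or without trimethyl phosphite reduction. Products were identified by C18 LC-MS/MS (qTOF), N = 3.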
# [3] = h15-LOX-1 + 1 μM 14S-HpDHA, 20 min, pH 7.5, ambient O2
smiles,measurement,setting,value
"CC/C=C\C/C=C\C[C@@H](/C=C/C=C\C/C=C\C/C=C\CCC(=O)O)OO [14S-HpDHA, 14S-hydroperoxy-4Z,7Z,10Z,12E,16Z,19Z-docosahexaenoic acid]",epoxidation product at end of titration,h12-LOX,19%
same,"7S,14S-EZE-diHDHA (oxygenation product)","h15-LOX-1 [1]; h15-LOX-1, 14S-HpDHA at high concentration (50 μM)",76 ± 0.5%
same,"7R/S,14S-EEE-diHDHA (epoxide degradation product)","h15-LOX-1 [1]; h15-LOX-1, 14S-HpDHA at low concentration (1 μM)",71 ± 11%
same,"product profile: 7S,14S-EZE-diHpDHA",h15-LOX-1 [2]; [3],29% and 29 ± 6%
same,"product profile: 13S,14S-epoxy-DHA (detected as 7S/R,14S-EEE-diHDHA)",h15-LOX-1 [2]; [3],71% and 71 ± 6%
same,"product profile: 14S,20-diHpDHA",h15-LOX-1 [2]; [3],<1.0%
same,"loss in 7S,14S-EZE-diHpDHA production at increased pH","h15-LOX-1 [2]; h15-LOX-1 + 14S-HpDHA, Figure S3",7 fold
